The source made the active and inactive calls. No cut-off for these calls is given here.
How the values were obtained:
Saccharomyces cerevisiae [1] = experiment: Growth inhibition of Saccharomyces cerevisiae 1138 mutant by yeast bioassay; assay type: functional
M109 = experiment: Cytotoxicity against mouse M109 cells; assay type: functional, cell-based
Procedure, shortened: (§1)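 Cell-culture cytotoxicity in a 25-line panel by standard methods. Activity given as IC50 in µM.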

A2780 [2] = experiment: Induction of apoptosis in human A2780 cells overexpressing wild type p53 at >5 X respective cytotoxic IC50 after 24 hrs; assay type: functional, cell-based
Procedure, shortened: (§2)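 Flow cytometry (FACS) of A2780/p53wt cells after 24 h exposure at increasing multiples of each compound's own IC50, scored for G1 arrest and apoptosis; A2780/mutp53 cells run alongside.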

A2780 [3] = experiment: Cell cycle arrest in human A2780 cells overexpressing wild type p53 by accumulation at G1 phase at 5 X respective cytotoxic IC50 after 24 hrs by FACS; assay type: functional, cell-based; procedure, shortened: as §2
Saccharomyces cerevisiae [4] = experiment: Growth inhibition of Saccharomyces cerevisiae 1140 mutant by yeast bioassay; assay type: functional
Saccharomyces cerevisiae [5] = experiment: Growth inhibition of Saccharomyces cerevisiae 1353 mutant by yeast bioassay; assay type: functional
A-431 = experiment: Cytotoxicity against human A431 cells; assay type: functional, cell-based; procedure, shortened: as §1
[6] = Cytotoxicity against human OVACR3 cells; assay type: functional, cell-based; procedure, shortened: as §1
MLF = experiment: Cytotoxicity against MLF cells; assay type: cell-based; conditions: Mus musculus; procedure, shortened: as §1

CCC[n+]1c2ccccc2cc2[nH]c3ccccc3c21.[I-]
IC12 (Saccharomyces cerevisiae [1]): 400 µg/mL

CCn1c2ccccc2c2c1cc1ccccc1[n+]2C.O=S(=O)([O-])C(F)(F)F
IC12 (Saccharomyces cerevisiae [1]): 80 µg/mL

Cn1c2ccccc2c2c1cc1ccccc1[n+]2C.O=S(=O)([O-])C(F)(F)F
IC50 (M109): < 10000 nM | IC12 (Saccharomyces cerevisiae [1]): 5 µg/mL

O=C1OCc2c3ccccc3nc3c4ccccc4n1c23
IC50 (M109): < 10000 nM | IC12 (Saccharomyces cerevisiae [1]): 50 µg/mL

O=Cc1c2ccccc2nc2c1[nH]c1ccccc12
IC12 (Saccharomyces cerevisiae [1]): > 400 µg/mL

C[n+]1c2ccccc2cc2oc3ccccc3c21.[I-]
IC12 (Saccharomyces cerevisiae [1]): 400 µg/mL

Cc1c2nc3ccccc3c-2[nH]c2ccccc12
IC50 (M109): < 10000 nM | IC12 (Saccharomyces cerevisiae [1]): 50 µg/mL

C[n+]1c2ccccc2cc2[nH]c3ccccc3c21 [listing 1 of 2 here]
Activity (A2780 [2]): Dose-dependent effect | Activity (A2780 [3]): Active

CCCn1c2ccccc2c2c1cc1ccccc1[n+]2C.O=S(=O)([O-])C(F)(F)F
IC12 (Saccharomyces cerevisiae [1]): 125 µg/mL

COC(=O)c1c2cc(Br)ccc2nc2c1[nH]c1ccccc12
IC12 (Saccharomyces cerevisiae [1]): 100 µg/mL

C[n+]1c2ccccc2cc2[n-]c3ccccc3c21.Cl [CRYPTOLEPINE HYDROCHLORIDE]
IC50 (M109): < 1 µg/mL | IC12 (Saccharomyces cerevisiae [1]): 0.6 µg/mL | IC12 (Saccharomyces cerevisiae [4]): 0.6 µg/mL | IC12 (Saccharomyces cerevisiae [5]): 0.6 µg/mL

CCCCn1c2ccccc2c2c1cc1ccccc1[n+]2C.O=S(=O)([O-])C(F)(F)F
IC12 (Saccharomyces cerevisiae [1]): 90 µg/mL

C[n+]1c2ccccc2cc2[nH]c3ccccc3c21 [listing 2 of 2 here]
IC50 (A-431): 340 nM | IC50 (M109): < 1000 nM | IC50 [6]: 500 nM | IC50 (MLF): 4900 nM

COC(=O)c1c2ccccc2nc2c1[nH]c1ccccc12
IC50 (M109): < 10000 nM | IC12 (Saccharomyces cerevisiae [1]): 40 µg/mL

O=C(OCCOC(=O)c1c2ccccc2nc2c1[nH]c1ccccc12)c1c2ccccc2nc2c1[nH]c1ccccc12
IC12 (Saccharomyces cerevisiae [1]): > 400 µg/mL

CC(CO)(CO)NCc1c2ccccc2nc2c1[nH]c1ccccc12
IC12 (Saccharomyces cerevisiae [1]): > 400 µg/mL

O=C(OCCO)c1c2ccccc2nc2c1[nH]c1ccccc12
IC12 (Saccharomyces cerevisiae [1]): > 400 µg/mL

c1ccc(Cn2c3ccccc3c3nc4ccccc4cc32)cc1
IC12 (Saccharomyces cerevisiae [1]): > 400 µg/mL

C[n+]1c2ccccc2cc2[nH]c3ccccc3c21.[I-] [CRYPTOLEPTINE IODIDE]
IC12 (Saccharomyces cerevisiae [1]): 1.5 µg/mL

c1ccc2nc3c(cc2c1)[nH]c1ccccc13 [QUINDOLINE]
IC12 (Saccharomyces cerevisiae [1]): 150 µg/mL

Clc1c2ccccc2nc2c1oc1ccccc12
IC12 (Saccharomyces cerevisiae [1]): > 400 µg/mL

CC[n+]1c2ccccc2cc2[nH]c3ccccc3c21.[I-]
IC50 (M109): < 50000 nM | IC12 (Saccharomyces cerevisiae [1]): 40 µg/mL

O=C(O)c1c2nc3ccccc3c-2[nH]c2ccccc12
IC12 (Saccharomyces cerevisiae [1]): > 400 µg/mL

OCc1c2ccccc2nc2c1[nH]c1ccccc12
IC12 (Saccharomyces cerevisiae [1]): 125 µg/mL

c1ccc2nc3c(cc2c1)oc1ccccc13
IC12 (Saccharomyces cerevisiae [1]): > 400 µg/mL

C=CCn1c2ccccc2c2c1cc1ccccc1[n+]2C.O=S(=O)([O-])C(F)(F)F
IC12 (Saccharomyces cerevisiae [1]): 200 µg/mL

O=c1c2ccccc2[nH]c2c1oc1ccccc12
IC12 (Saccharomyces cerevisiae [1]): > 400 µg/mL

Ic1c2ccccc2nc2c1oc1ccccc12
IC12 (Saccharomyces cerevisiae [1]): > 400 µg/mL

CC(=O)n1c2ccccc2c2c1cc1ccccc1[n+]2C.[Cl-]
IC50 (A-431): 340 nM | IC50 (M109): < 1000 nM | Activity (A2780 [2]): Dose-dependent effect | IC50 [6]: 500 nM | Activity (A2780 [3]): Active | IC12 (Saccharomyces cerevisiae [1]): 5 µg/mL | IC50 (MLF): 4900 nM

O=c1c2c3ccccc3nc3c4ccccc4n(c(=O)c4c5ccccc5nc5c6ccccc6n1c54)c32
IC12 (Saccharomyces cerevisiae [1]): > 400 µg/mL

CCCC[n+]1c2ccccc2cc2[nH]c3ccccc3c21.[Br-]
IC12 (Saccharomyces cerevisiae [1]): > 400 µg/mL

C[n+]1c2ccccc2cc2[n-]c3ccccc3c21 [CRYPTOLEPINE]
IC12 (Saccharomyces cerevisiae [1]): 0.5 µg/mL

NC(=O)c1c2cc(Br)ccc2nc2c1[nH]c1ccccc12
IC12 (Saccharomyces cerevisiae [1]): 400 µg/mL

CC(=O)n1c2ccccc2c2nc3ccccc3cc21
IC12 (Saccharomyces cerevisiae [1]): 80 µg/mL

From ChEMBL document CHEMBL1144068, “Synthesis and biological evaluation of analogues of cryptolepine, an alkaloid isolated from the Suriname rainforest” (J Nat Prod, 1999)
